This note sets out measurements from ChEMBL document CHEMBL1124472, “Renal vasodilators. The role of the 4-substituent in isoquinolin-3-ol cardiovascular agents: 4-ureido derivatives of isoquinolin-3-ol with selective renal vasodilator properties” (1989).

What all share (conditions): route intravenous
Test [1] concerns Canis familiaris. The test can be described thus: Percent change in heart rate by 1.2 mg/kg of compound administered intravenously in dog. Type of test: functional, Canis lupus familiaris. In a few lines:
(§1)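 Adult dogs anesthetized with pentobarbital (45 mg/kg ip), instrumented for electromagnetic renal artery flow; femoral artery cannulated for blood pressure, cardiotachometer for heart rate; iv via femoral vein. Cumulative infusion at rising rates, 5 min each (0.2+1.0 mg/kg for 1.2; 0.2+1.0+5.0 mg/kg for 6.2), in 0.9% saline ± acid/base; ≥2 dogs; maximal % change from predrug over ≥30 min; RVR = MAP/RBF.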

Test [2] deals with Canis familiaris. As to the kind of experiment: Percent change in mean arterial blood pressure by 1.2 mg/kg of compound administered intravenously in dog. Type of test: functional, Canis lupus familiaris. The procedure, abridged: as §1
Test [3] deals with Canis familiaris. The test can be described thus: Percent change in renal vascular resistant e by 1.2 mg/kg of compound administered intravenously in dog. The format is functional, Canis lupus familiaris. The procedure, abridged: as §1
The subject of test [4] is Canis familiaris. The test can be described thus: (§2) Percent change in renal blood flow by 1.2 mg/kg of compound administered intravenously in dog. Type of test: functional, Canis lupus familiaris, Kidney. In a few lines:
as §1

The subject of test [5] is Canis familiaris. As to the kind of experiment: Percent change in heart rate by 6.2 mg/kg of compound administered intravenously in dog. The format is functional, Canis lupus familiaris. In a few lines:
as §1

Test [6] relates to Canis familiaris. The test can be described thus: Percent change in mean arterial blood pressure by 6.2 mg/kg of compound administered intravenously in dog. Type of test: functional, Canis lupus familiaris. In a few lines:
as §1

Test [7] deals with Canis familiaris. The test can be described thus: Percent change in renal blood flow by 6.2 mg/kg of compound administered intravenously in dog. The format is functional, Canis lupus familiaris. In a few lines: as §1
Test [8] relates to Canis familiaris. As to the kind of experiment: Percent change in renal vascular resistant e by 6.2 mg/kg of compound administered intravenously in dog. The format is functional, Canis lupus familiaris. The procedure, abridged: as §1
Test [9] has as its system Canis familiaris. As to the kind of experiment: Percent increase in myocardial contractile force by 8.75 mg/kg of compound administered intravenously in dog. Type of test: functional, Canis lupus familiaris, Myocardium. In a few lines: (§3)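 Adult mongrel dogs, pentobarbital 45 mg/kg ip, artificially respired; right thoracotomy, Walton Brodie strain gauge on right ventricle at 100 g baseline tension. Only dogs giving >100% contractile-force rise to dopamine (10-15 μg/kg per min × 3 min) were used. Compound in 10-15% dimethylformamide, total dose infused iv into femoral vein; % change in contractile force.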

For test [10], the system named is Canis familiaris. The test can be described thus: Percent increase in myocardial contractile force by 1.88 mg/kg of compound administered intravenously in dog. The format is functional, Canis lupus familiaris, Myocardium. The procedure, abridged: as §3
Test [11] has as its system Canis familiaris. As to the kind of experiment: Percent increase in myocardial contractile force by 1.75 mg/kg of compound administered intravenously in dog. Type of test: functional, Canis lupus familiaris, Myocardium. The procedure, abridged:
as §3

Test [12] deals with Canis familiaris. As to the kind of experiment: Percent increase in myocardial contractile force by 0.025 mg/kg of compound administered intravenously in dog. Type of test: functional, Canis lupus familiaris, Myocardium. In a few lines: as §3
The subject of test [13] is Canis familiaris. The test is described as §2. Type of test: functional, Canis lupus familiaris. The procedure, abridged:
as §1

`CCOC(=O)c1ccc(NC(=O)Nc2c(O)nc(C)c3cc(OC)c(OC)cc23)cc1`: the Change in the test on Canis familiaris [1] is recorded as -1%; in the test on Canis familiaris [2], -2%; in the test with Canis familiaris [3], -4%; with Canis familiaris [4] it was 2%.

Regarding `CCCCNC(=O)Nc1c(O)nc(C)c2cc(OC)ccc12`, the Change with Canis familiaris [1] was -6%; with Canis familiaris [2] it was 3%; with Canis familiaris [3] it was 16%; in the test on Canis familiaris [4], -12%.

`C=CCOC(=O)Nc1c(O)nc(C)c2cc(OC)c(OC)cc12`: the Change in the test with Canis familiaris [5] was -2%; with Canis familiaris [6], -9%; with Canis familiaris [7] it was 2%; with Canis familiaris [8], -11%.

Regarding `CCCCNC(=O)Nc1c(O)nc(C)c2cc(O)c(O)cc12`, the Change in the test on Canis familiaris [1] is 2%; in the test on Canis familiaris [2], -1%; in the test on Canis familiaris [3], 2%; in the test with Canis familiaris [4] it was -2%.

As for `C=CCNC(=O)Nc1c(O)nc(C)c2cc(OC)c(OC)cc12`, the Change is on record as -3% in the test on Canis familiaris [1], 8% in the test with Canis familiaris [2], -44% in the test with Canis familiaris [3] and 97% in the test with Canis familiaris [4].

For `COc1ccc(NC(=O)Nc2c(O)nc(C)c3c(OC)c(OC)c(OC)cc23)cc1`, the Change with Canis familiaris [5] is 7%; in the test on Canis familiaris [6], -4%; with Canis familiaris [7] it was 14%; in the test with Canis familiaris [8] it was -15%.

Turning to `COc1cc2c(C)nc(O)c(NC(=O)NC(C)(C)C)c2cc1OC`, the Change in the test with Canis familiaris [5] is listed as -4%; with Canis familiaris [6] it was 1%; in the test with Canis familiaris [7] it was 10%; with Canis familiaris [8], -8%.

Consider `COc1cc2cnc(O)c(NC(C)=O)c2cc1OC`, for which the Change in the test on Canis familiaris [5] was -8%; in the test on Canis familiaris [6] it was 14%; in the test on Canis familiaris [7], 30%; in the test with Canis familiaris [8], -12%.

Regarding `CCCCC(=O)Nc1c(O)nc(C)c2cc(OC)c(OC)cc12`, the Change with Canis familiaris [5] was 6%; in the test on Canis familiaris [6], 3%; in the test on Canis familiaris [7], -9%; in the test on Canis familiaris [8], 13%.

For the compound `COc1cc2c(C)nc(O)c(NC(=O)NC3CCCCC3)c2cc1OC`, the Change is 0% in the test with Canis familiaris [1], 0% in the test on Canis familiaris [2], -4% with Canis familiaris [3] and 7% with Canis familiaris [4].

For `COc1ccc(NC(=O)Nc2c(O)nc(C)c3cc(OC)c(OC)cc23)cc1`, the Change is 2% with Canis familiaris [5], 12% in the test with Canis familiaris [6], 68% in the test on Canis familiaris [7] and -32% in the test with Canis familiaris [8].

`C=CCNC(=O)Nc1c(O)nc(C)c2cc(OCC)c(OC)cc12`: the Change in the test with Canis familiaris [1] is on record as 29%; in the test on Canis familiaris [2], -2%; in the test with Canis familiaris [3], -22%; with Canis familiaris [4], 28%.

Regarding `COc1cc2c(C)nc(O)c(NC(C)=O)c2cc1OC`, the Change in the test with Canis familiaris [5] is given as 14%; in the test on Canis familiaris [6] it was 6%; in the test with Canis familiaris [7], 39%; in the test with Canis familiaris [8], -24%. Besides, in the test with Canis familiaris [9], the Increase was 47%.

As to `COc1cc2c(C)nc(O)c(NC(=O)Nc3ccccc3)c2cc1OC`, the Change was -13% in the test on Canis familiaris [1], 0% in the test with Canis familiaris [2], 35% with Canis familiaris [3] and -23% in the test on Canis familiaris [4].

Regarding `COc1cc2c(C)nc(O)c(NC(=O)C(C)C)c2cc1OC`, the Change in the test on Canis familiaris [5] is -1%; with Canis familiaris [6], -2%; with Canis familiaris [7] it was -5%; with Canis familiaris [8] it was -4%.

As to `CCOc1cc2c(C)nc(O)c(NC(=O)Nc3ccc(OC)cc3)c2cc1OC`, the Change is recorded as 10% with Canis familiaris [5], 6% in the test with Canis familiaris [6], -8% in the test on Canis familiaris [7] and 15% with Canis familiaris [8].

In the case of `COc1cc2c(C)nc(O)c(NC(=O)Nc3ccc(C(=O)O)cc3)c2cc1OC`, the Change in the test on Canis familiaris [1] is recorded as -12%; in the test with Canis familiaris [2], -1%; with Canis familiaris [3], -28%; with Canis familiaris [4], 40%.

As for `CCCCOC(=O)Nc1c(O)nc(C)c2cc(OC)c(OC)cc12`, the Change in the test on Canis familiaris [5] was -6%; in the test on Canis familiaris [6], -3%; in the test with Canis familiaris [7], -23%; with Canis familiaris [8], 29%.

In the case of `CCCCCC(=O)Nc1c(O)nc(C)c2cc(OC)c(OC)cc12`, the Change in the test with Canis familiaris [5] is recorded as -9%; with Canis familiaris [6] it was 0%; in the test with Canis familiaris [7] it was -27%; with Canis familiaris [8], 40%.

As to `COc1cc2c(C)nc(O)c(NC(=O)Nc3ccc([N+](=O)[O-])cc3)c2cc1OC`, the Change is reported as -1% with Canis familiaris [1], 1% in the test with Canis familiaris [2], -2% with Canis familiaris [3] and 3% in the test with Canis familiaris [4].

Regarding `COc1cccc(NC(=O)Nc2c(O)nc(C)c3cc(OC)c(OC)cc23)c1`, the Change in the test with Canis familiaris [5] is reported as -2%; in the test on Canis familiaris [6] it was -1%; in the test with Canis familiaris [7] it was 59%; in the test with Canis familiaris [8], -36%.

Turning to `COc1cc2c(C)nc(O)c(N)c2cc1OC`, the Change was 4% in the test with Canis familiaris [5], 6% with Canis familiaris [6], 23% in the test on Canis familiaris [4] and -13% with Canis familiaris [8]. In the test with Canis familiaris [10], this compound registered an Increase of 114%.

On to `COc1cc2c(C)nc(O)c(NC(=O)Nc3ccc(C(F)(F)F)cc3)c2cc1OC`, for which the Change in the test on Canis familiaris [5] is 10%; in the test on Canis familiaris [6], 4%; in the test with Canis familiaris [7] it was 49%; in the test with Canis familiaris [8], -29%.

For the compound `COc1cccc(NC(=O)Nc2c(O)nc(C)c3cc(OC)ccc23)c1`, the Change is on record as 5% in the test on Canis familiaris [1], 2% in the test with Canis familiaris [2], -4% with Canis familiaris [3] and 17% in the test on Canis familiaris [4].

With `CCCCNC(=O)Nc1c(O)nc(C)c2cc(OC)c(OC)cc12`, the Change is on record as 6% in the test on Canis familiaris [1]; -2% in the test with Canis familiaris [5]; -3% with Canis familiaris [2]; -27% with Canis familiaris [3]; 4% with Canis familiaris [6]; 36% in the test with Canis familiaris [4]. The Change in the test on Canis familiaris [7] was 117%; in the test on Canis familiaris [8], -52%.

`CNC(=O)Nc1c(O)nc(C)c2cc(OC)c(OC)cc12`: the Change was 3% with Canis familiaris [1], 4% in the test with Canis familiaris [2], -5% with Canis familiaris [3] and 4% in the test with Canis familiaris [4].

Consider `COc1cc2c(C)nc(O)c(NC(=O)NC(C)C)c2cc1OC`, for which the Change is reported as 3% with Canis familiaris [1], -9% in the test on Canis familiaris [2], -10% in the test with Canis familiaris [3] and 11% in the test on Canis familiaris [4].

Take `COc1cc2cc(O)nc(C)c2cc1OC`: the Increase with Canis familiaris [11] is 100%.

As for `CCCNC(=O)Nc1c(O)nc(C)c2cc(OC)c(OC)cc12`, the Change in the test on Canis familiaris [1] is given as -7%; in the test with Canis familiaris [2], 1%; in the test on Canis familiaris [3], 0%; in the test on Canis familiaris [4], 5%.

`CCc1c(O)nc(C)c2cc(OC)c(OC)cc12` had an Increase in the test on Canis familiaris [12] of 143%.

For the compound `CCNC(=O)Nc1c(O)nc(C)c2cc(OC)c(OC)cc12`, the Change with Canis familiaris [1] is on record as 0%; in the test with Canis familiaris [2], 0%; in the test on Canis familiaris [3], -22%; with Canis familiaris [4] it was 28%.

Turning to `COc1cc2c(C)nc(O)c(NC(=O)Nc3cccc(C(F)(F)F)c3)c2cc1OC`, the Change in the test on Canis familiaris [5] is -10%; with Canis familiaris [6] it was 2%; in the test with Canis familiaris [7], 23%; in the test on Canis familiaris [8], -16%.

In the case of `COc1cccc(NC(=O)Nc2c(O)nc(C)c3c(OC)c(OC)ccc23)c1`, the Change in the test with Canis familiaris [1] is -2%; with Canis familiaris [2] it was -3%; with Canis familiaris [3], -16%; in the test with Canis familiaris [13] it was 17%.
